From ChEMBL document CHEMBL1152571, “Synthesis and biological evaluation of 4-fluoroproline and 4-fluoropyrrolidine-2-acetic acid derivatives as new GABA uptake inhibitors” (Bioorg Med Chem, 2009)

Assays:
[1] = target: Sodium- and chloride-dependent GABA transporter 1 (Mus musculus, UniProt P31648); test: Inhibition of GAT1 in mouse D8 cells assessed as [3H]GABA transport by liquid scintillation counting; format: cell-based
Outline: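 D8 cells expressing mouse GAT-1 were grown in RPMI 1640 with 10% FBS to near confluence (about 60,000 cells/well), rinsed with PBS and preincubated 10 min at room temperature in HBSS. [3H]GABA was added (151 nM final) for 20 min at room temperature. Uptake was stopped by aspiration and three rapid cold-PBS washes, and cells were lysed in 2 N NaOH. Uptake was counted by scintillation, giving IC50.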

GABA transporter 3 = target: T1, GABA transporter 3 (Mus musculus, UniProt P31649); test: Inhibition of GAT3 in mouse D8 cells assessed as [3H]GABA transport by liquid scintillation counting; format: cell-based
T1 sequence (P31649 whole entry): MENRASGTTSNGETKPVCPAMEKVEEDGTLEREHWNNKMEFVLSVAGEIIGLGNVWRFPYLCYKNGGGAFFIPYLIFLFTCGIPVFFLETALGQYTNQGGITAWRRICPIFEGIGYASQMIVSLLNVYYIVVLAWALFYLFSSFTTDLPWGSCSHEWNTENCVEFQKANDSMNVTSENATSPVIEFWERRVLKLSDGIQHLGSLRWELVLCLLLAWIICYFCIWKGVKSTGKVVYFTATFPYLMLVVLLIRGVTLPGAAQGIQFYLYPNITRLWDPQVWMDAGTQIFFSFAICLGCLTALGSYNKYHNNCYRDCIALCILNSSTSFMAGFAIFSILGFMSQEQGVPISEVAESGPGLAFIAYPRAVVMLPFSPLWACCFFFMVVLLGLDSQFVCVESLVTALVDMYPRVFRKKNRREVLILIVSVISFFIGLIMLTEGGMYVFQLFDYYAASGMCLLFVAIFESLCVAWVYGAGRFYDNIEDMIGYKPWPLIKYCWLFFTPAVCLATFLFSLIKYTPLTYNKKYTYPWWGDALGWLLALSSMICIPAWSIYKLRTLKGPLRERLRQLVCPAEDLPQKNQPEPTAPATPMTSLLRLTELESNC

IC50 [1]	IC50 (GABA transporter 3)	Structure (SMILES)
5.14 µM		Cc1ccsc1C(=CCCN1C[C@@H](O)C[C@H]1CC(=O)O)c1sccc1C
0.4 µM	64.8 µM	O=C(O)C[C@@H]1CCCN1CCC=C(c1ccccc1)c1ccccc1
3.96 µM		O=C(O)C[C@H]1C[C@@H](F)CN1CCC=C(c1ccccc1)c1ccccc1
2.97 µM		Cc1ccsc1C(=CCCN1C[C@H](F)C[C@@H]1CC(=O)O)c1sccc1C
0.65 µM		Cc1ccsc1C(=CCCN1CCC[C@H]1C(=O)O)c1sccc1C
12.8 µM		Cc1ccsc1C(=CCCN1C[C@H](F)C[C@H]1C(=O)O)c1sccc1C
5.81 µM		O=C(O)C[C@H]1C[C@H](F)CN1CCC=C(c1ccccc1)c1ccccc1
0.191 µM		Cc1ccsc1C(=CCCN1CCC[C@@H](C(=O)O)C1)c1sccc1C [TIAGABINE]

Second part, the compound before the results:

Structure (SMILES)	IC50 [1]	IC50 (GABA transporter 3)
O=C(O)C[C@@H]1C[C@@H](O)CN1CCC=C(c1ccccc1)c1ccccc1	3.29 µM	> 100 µM
Cc1ccsc1C(=CCCN1C[C@@H](F)C[C@H]1C(=O)O)c1sccc1C	18 µM	
O=C(O)C[C@@H]1C[C@H](O)CN1CCC=C(c1ccccc1)c1ccccc1	4.92 µM	
O=C(O)[C@@H]1CCCN1CCC=C(c1ccccc1)c1ccccc1	2.56 µM	309 µM
O=C(O)[C@@H]1C[C@@H](O)CN1CCC=C(c1ccccc1)c1ccccc1	79.6 µM	> 100 µM
O=C(O)[C@@H]1C[C@@H](F)CN1CCC=C(c1ccccc1)c1ccccc1	67.4 µM	
Cc1ccsc1C(=CCCN1C[C@@H](F)C[C@@H]1CC(=O)O)c1sccc1C	4.94 µM	
O=C(O)[C@@H]1C[C@H](F)CN1CCC=C(c1ccccc1)c1ccccc1	> 100 µM	
Cc1ccsc1C(=CCCN1CCC[C@H]1CC(=O)O)c1sccc1C	0.34 µM	26.6 µM
Cc1ccsc1C(=CCCN1C[C@H](O)C[C@H]1CC(=O)O)c1sccc1C	3.15 µM	> 100 µM
